T cell HTS: T cell immune modulators affecting CD8 T cell-vesicle binding | 2C CD8+ T cell-vesicle binding, flow cytometry; hits give low values | response (vesicle binding), % at 7 µM | 330,000 compounds, 0.068% hits | AID 2052;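 active = response, share of CD8 T cells binding vesicles, and their 90th percentile fluorescence all below set limits, cut at about 80% in these data, passing the limit was not always enough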;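 note: values below 100% mean blocked vesicle binding to the CD8+ T cells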
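Assay system – 2C mouse CD8+ T cells · Also added – QL9-loaded Drosophila micro-vesicles · Timing – Cell–vesicle co-incubation 1.5 h at 37 °C, staining 20 min on ice · Signal – flow cytometry of vesicle-bound cells · Measure – percent CD8+ FL2 mean versus row control · Controls – Peptide-free naked vesicles (low) and QL9 vesicles with 0.7% DMSO vehicle (high)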
Rtt109 Vps75: C. albicans Rtt109 histone acetyltransferase inhibition | purified Rtt109/Vps75, ThioGlo CoA-SH fluorescence, 4 h | 330,000 compounds, 0.16% hits | AID 540336 | inhibition, % at 34.9 µM | Q5AAJ8;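 active = inhibition of at least 50% in every replicate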
Target sequence (Q5AAJ8 whole entry, looked up): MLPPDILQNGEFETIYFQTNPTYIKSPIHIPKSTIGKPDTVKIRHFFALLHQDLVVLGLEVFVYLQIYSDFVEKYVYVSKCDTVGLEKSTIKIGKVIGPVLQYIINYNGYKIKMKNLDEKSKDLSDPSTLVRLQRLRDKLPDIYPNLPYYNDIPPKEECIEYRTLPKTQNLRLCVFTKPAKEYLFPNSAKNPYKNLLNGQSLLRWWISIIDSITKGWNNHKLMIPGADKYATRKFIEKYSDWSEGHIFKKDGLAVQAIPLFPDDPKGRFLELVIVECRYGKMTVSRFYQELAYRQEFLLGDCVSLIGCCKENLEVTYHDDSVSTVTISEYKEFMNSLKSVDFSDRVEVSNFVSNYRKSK
GRIN3A LBD mod: modulates the human NR3A ligand-binding domain | 340,000 compounds, 2.5% hits | AID 1259313 | NR3A LBD differential scanning fluorimetry, Tm shift; 0% = protein alone, 100% = glycine-bound protein | Tm shift relative to glycine control, % at 25 µM;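 active = melting temperature shift of at least 10% of the positive control shift, at one fixed dose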
GASC-1 inh: human JMJD2C demethylase inhibition | inhibition, % at 2.35 µM | 330,000 compounds, 0.069% hits | AID 2099 | Q9H3R0 | GST-JMJD2C(1-420) H3K9me3 demethylation, DELFIA europium;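 active = more than half of a compound's replicate wells show inhibition beyond 50%, single wells judged on their own value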;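 note: signal counts dimethyl H3K9 product captured on neutravidin plate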
Hits are given with their value; - = inactive; . = no result given. Hits are enriched below; roughly 2.8% of the tested compounds scored in any of these assays.

SMILES	T cell HTS	Rtt109 Vps75	GRIN3A LBD mod	GASC-1 inh
Cc1cccc(OCC(=O)Nc2ccc3c(c2)OCO3)c1C	-	.	23	-
CN(Cc1ccc(Cl)c(Cl)c1)C(=O)CN1C(=O)NC2(CCCC2)C1=O	-	-	-	-
CCCCCCCCCS(=O)(=O)N/N=C/c1cccc([N+](=O)[O-])c1	-	-	18	-
O=[N+]([O-])c1ccc(N/N=C/c2cccnc2)cc1	-	-	12	-
O=C(CN1CCOCC1)Nc1cccc(C(=O)Nc2cccc(C(F)(F)F)c2)c1	-	-	-	-
O=C(Nc1ccc(Br)cc1)c1cccc(S(=O)(=O)Nc2cnc3ccccc3c2)c1	-	-	41	-
CC(C)c1cc(C(C)C)c(S(=O)(=O)N2CCNCC2)c(C(C)C)c1	-	-	-	-
O=C1CCC(C(=O)N2CCCO2)CN1Cc1cccc(C(F)(F)F)c1 (stereo not given)	.	-	-	-
CCSc1ccccc1-c1nc(-c2ccncc2)no1	-	-	-	-
O=C(Nc1ccccc1)c1cccc(S(=O)(=O)Nc2ccccn2)c1	-	-	16	-
CCOC(=O)c1ccc(/C=C2/C=C(c3ccccc3)N(c3ccc(Cl)c(C(=O)O)c3)C2=O)cc1	-	-	21	-
COC(=O)c1sc(N2C(=O)C(O)=C(C(=O)c3ccc(C)o3)C2c2cc(OC)ccc2OC)nc1C (stereo not given)	-	-	.	-
Cn1cc([N+](=O)[O-])c(C(=O)N/N=C\c2c[nH]c3ccccc23)n1	-	-	-	-
O=C(Nc1nc(-c2cc(Cl)sc2Cl)cs1)c1cccs1	-	-	14	-
CC(=O)Nc1ccc(S(=O)(=O)Nc2cc(C)c(-n3nc4ccccc4n3)cc2O)cc1	-	-	10	-
CCOC(=O)C1=C(C)N=c2s/c(=C\c3ccc(C(=O)O)cc3)c(=O)n2C1c1ccc(OC)cc1OC (stereo not given)	-	-	429	-
Cc1ccccc1S(=O)(=O)N1CCN(C)CC1	-	-	-	-
N#Cc1c(N)nc2c3c(sc(=N)c2c1N)NC(=O)CC3c1ccccc1 (stereo not given)	-	-	-	-
COc1cc2nc(NCCCN3CCN(C)CC3)n3nc(-c4ccccc4)nc3c2cc1OC	-	82	-	-
COc1ccc(/C=C/C(=O)c2oc3ccc(F)cc3c2C)cc1	-	-	13	-
CCOc1ccccc1N1CCN(C(=O)c2ccc(NS(=O)(=O)c3ccc4[nH]c(=O)[nH]c4c3)cc2)CC1	-	-	-	-
Fc1ccc(Nc2ccc(-c3ccc(F)cc3)nn2)cc1	-	-	26.3	-
CC(C(=O)Nc1ccc(F)c(F)c1F)N(C)CCOc1ccccc1 (stereo not given)	-	-	-	-
COc1ccc(C(=O)NC(=O)CSc2n[nH]c(N)n2)cc1	-	-	-	-
COc1ccc(OC)c(/C=C/C(=O)N2C(=O)c3cccc(N)c3C2=O)c1	-	-	11.0	-
SMILES	T cell HTS	Rtt109 Vps75	GRIN3A LBD mod	GASC-1 inh
COc1ccc(/C=C2\SC(=S)N(CCC(=O)NCCc3ccc(O)cc3)C2=O)cc1	-	-	15	-
COc1ccc(Cl)cc1Nc1nc(-c2cccnc2)cs1	-	-	24	-
Cc1ccc(NC(=S)NCc2ccc(F)cc2)cc1	-	-	-	-
O=C(N/N=C/c1cccc([N+](=O)[O-])c1)c1cc[n+](CCO)cc1	-	-	-	-
Cc1ccc(S(=O)(=O)Nc2ccccc2)cc1[N+](=O)[O-]	.	-	-	.
O=C(Nc1ccc(OC(F)F)c(Cl)c1)Nc1ccc2c(c1)OCO2	-	-	35.2	-
Cc1nc(N)[nH]c(=O)c1CCCNc1ccc([N+](=O)[O-])cc1	.	-	-	.
O=C1C=C(c2ccoc2)N2CCC[C@H]2C1	-	-	-	-
Cc1ccsc1C(=O)N1CCN(S(=O)(=O)c2cccc(F)c2)CC1	-	-	-	-
CC(=O)Nc1ccc(NC(=O)Nc2ccc(C)c(C)c2)cc1	-	.	13	-
CCCOC(=O)c1ccc(NC(=O)/C=C/c2cccs2)cc1	-	-	28.2	-
O=C(CSc1nc2ccccc2c(=O)n1-c1ccc(F)cc1F)c1c[nH]c2ccccc12	-	-	19.2	-
Cc1ccccc1NC(=O)Cc1nc(COC(=O)c2ccc(S(C)(=O)=O)c([N+](=O)[O-])c2)cs1	-	-	-	.
CCN(CC)CCNC(=O)c1ccccc1N	-	-	-	-
CC(=O)OCC(=O)C1(O)CCC2C3CCC4=CC(=O)CCC4(C)C3(F)C(O)CC21C (stereo not given)	.	-	-	.
COc1ccc(C(=O)N2[C@@H](C(C)C)COc3cc(Br)ccc3S2(=O)=O)cc1	.	-	-	.
C=C(C)CNC(=S)NNC(=O)CCn1c2ccc(Cl)cc2c2cc(Cl)ccc21	-	.	26.8	-
O=C(NCCN1CCN(C(=O)c2ccc(F)cc2)CC1)C(=O)NCc1ccccc1	-	-	-	-
COc1cc(C2c3c([nH]c(=O)[nH]c3=O)Nc3ccc4ccccc4c32)ccc1O (stereo not given)	-	-	27	-
COc1cccc(NC(=O)CSc2nnc(NC(=O)c3ccco3)s2)c1	-	-	-	-
Cc1ccc(NC(=S)N(CCCN2CCCC2)Cc2cccn2Cc2ccc(Cl)cc2)cc1C	-	61.8	-	-
CCN1CCN(C(=O)c2cc(COc3ccc(F)cc3F)on2)[C@@H](C)C1=O	-	-	-	-
NC(=O)c1ccc(NC(=O)c2cnc3ccccc3n2)cc1	-	-	16.5	-
CC(=O)Nc1ccc(S(=O)(=O)Nc2nc3ccccc3nc2Nc2ccc(C(=O)O)c(O)c2)cc1	-	-	24	-
CN(C)S(=O)(=O)c1ccc(C(=O)Nc2nc(-c3ccccc3)c(C(=O)c3ccccc3)s2)cc1	-	-	22	-
SMILES	T cell HTS	Rtt109 Vps75	GRIN3A LBD mod	GASC-1 inh
CC[C@]12C(=O)N(C)C[C@H]([C@@H]3C(=O)N(C)C(=O)[C@@H]31)N2C(=O)c1ccc(F)cc1	.	-	-	.
Cc1cccc(NC(=O)C2C3C=CC(O3)C2C(=O)O)c1C (stereo not given)	-	-	-	-
CSc1ccc(S(=O)(=O)Nc2ccc(S(=O)(=O)Nc3ccc(C)cc3)cc2)cc1	-	-	24.7	-
CNC(=S)N(Cc1ccc(OC)cc1)C1CC(=O)N(c2ccc(OC)cc2)C1=O (stereo not given)	-	-	18.3	.
CCC1(C)NC(=O)N(CC(=O)Nc2cc(C)on2)C1=O (stereo not given)	-	-	-	-
COc1cc2nc(SCc3ccc(C(F)(F)F)cc3)n(Cc3cccs3)c(=N)c2cc1OC	-	-	24	-
COc1ccc(NC(=O)c2cc(-c3ccc(C)cc3O)n[nH]2)c(OC)c1	-	-	37.5	-
Nc1ccccc1C(=O)NC(=O)Nc1ccc(Oc2ncc(Br)cn2)c(Cl)c1	.	-	-	.
O=C(NC(=S)Nc1nc(-c2ccccc2)cs1)c1cccnc1	-	-	-	-
Cc1ccc(-n2nnnc2SCC(=O)NC2CCS(=O)(=O)C2)c(C)c1 (stereo not given)	.	-	19	.
Cc1ccc(/C=N/NC(=O)c2cc3c(s2)CCCC3)o1	-	-	-	-
Cc1cccc(C(=O)Nc2nnc(SCC(=O)Nc3ccc4c(c3)oc3ccccc34)s2)c1	-	-	75.7	-
CSc1ccccc1NC(=O)Nc1cccc2ccccc12	-	-	-	-
CCCCCN(C(=O)CCC(=O)OCC(=O)c1cccc(OC)c1)c1c(N)n(CCCC)c(=O)[nH]c1=O	-	-	-	58.7

Assay outcomes (PubChem BioAssay)
